Measured values from different studies.
Protocols differ between the studies behind these lines.
Observed: metabolic stability

CC1(CN)CCN(c2cnc3c(Sc4ccncc4Cl)n[nH]c3n2)CC1
half-life (mouse; liver microsomes): 630 min

O=C1CCC(N2Cc3cc(Nc4noc5cc(F)ccc45)ccc3C2=O)C(=O)N1 (centres unmarked)
half-life (CD-1 mouse; hepatocytes): > 216 min

CCOc1ccc2ccc(=O)oc2c1
half-life (male CD-1 mouse; hepatocytes; 1 µM): < 15 min

O=c1ccc2cc(O)ccc2o1
half-life (mouse; liver microsomes; 20 µM): 8.22 min

O=c1ccc2ccc(O)cc2o1
half-life (mouse; liver microsomes): 2 min

O=C(O)Cc1ccccc1Nc1c(Cl)cccc1Cl
half-life (mouse; liver microsomes): 60.8 min

CC(C)Oc1ccc(S(=O)(=O)c2ccc(Oc3cc(OCC(N)=O)c(C(=O)C(Cl)Cl)cc3[N+](=O)[O-])cc2)cc1
half-life (mouse; liver microsomes; 20 µM): 7.2 min

O=C(c1ccc(F)cc1)C1CCN(CCn2c(=O)[nH]c3ccccc3c2=O)CC1
half-life (mouse; liver microsomes): 22.8 min
